# Shown are actives, neighbours in structure and some others; about 2% of the full set was active somewhere.
# HSP90 refold inh: HSP90 inhibitors, primary screen, cell lysate, luminescence. Heat shock protein HSP 90 (rabbit reticulocyte lysate; luciferase refolding). Rabbit reticulocyte lysate, luciferase refolding luminescence, 3 h. inhibition, % at 5.6 µM. hit rate 0.91% among 290,000;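 active = inhibition above the screen-wide mean plus 3 SD, computed separately per campaign, cut at about 16% in these data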;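 also: 0% = DMSO wells and 100% = 60 µM geldanamycin wells; inhibitors lower the luminescence because luciferase stays unfolded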
# FLuc act counter: FLuc activators, initial screening, artefact control for FLuc-dependent activation tests, biochemical, ATPlite luminescence. ATPlite luciferase biochemical, 10 min; 0 = ATP-free wells, 1 = DMSO control. activation factor at 10 µM. 200,000 tested, under 10 active. AID 1027, 2008;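 active = luciferase activation factor, scaled between plate controls, of at least 2 with compound at 10 µM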
# Target sequence (P08659 whole entry, looked up): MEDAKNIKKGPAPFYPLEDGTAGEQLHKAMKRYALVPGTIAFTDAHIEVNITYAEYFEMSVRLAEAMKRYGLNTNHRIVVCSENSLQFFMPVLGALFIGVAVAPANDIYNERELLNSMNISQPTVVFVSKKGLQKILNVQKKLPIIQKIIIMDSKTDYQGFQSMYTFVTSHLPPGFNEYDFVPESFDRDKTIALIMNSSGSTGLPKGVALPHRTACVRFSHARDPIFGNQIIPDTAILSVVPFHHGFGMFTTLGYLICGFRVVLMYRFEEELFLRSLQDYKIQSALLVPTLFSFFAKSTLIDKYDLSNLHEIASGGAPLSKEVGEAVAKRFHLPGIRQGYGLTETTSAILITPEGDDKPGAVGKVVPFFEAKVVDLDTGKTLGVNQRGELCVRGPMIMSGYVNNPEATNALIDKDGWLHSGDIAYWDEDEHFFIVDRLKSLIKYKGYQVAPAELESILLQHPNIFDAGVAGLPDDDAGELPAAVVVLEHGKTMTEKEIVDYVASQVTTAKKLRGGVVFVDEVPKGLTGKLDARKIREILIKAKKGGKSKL
#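 System: Luciferase/luciferin detection reagent, cell-free biochemical luciferase assay | Medium: PBS buffer for ATP | Dosing: Test compounds dosed from 2 mM stocks in 100% DMSO | Timing: 10 min at ambient temperature | Signal: Luminescence measurement of luciferase light output | Evaluation: Luciferase activation, seen as luminescence increase over controls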
# C8 TRAIL sens: viability loss with TRAIL in NB7+C8 cells, primary screen, TRAIL sensitizer project, cell-based, ATPlite luminescence | hit rate 1% among 360,000 | inhibition (viability loss, TRAIL sensitization), % at 10 µM;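 active = compounds causing at least 50% loss of cell viability in the single-dose screen, relative to plate controls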
# PPC-1+TRAIL kill: compounds killing PPC-1 cancer cells with TRAIL present, primary screen, TRAIL potentiator project, ATPLite luminescence, uHTS | PPC-1 cells + TRAIL, ATPLite viability luminescence | cell killing (% activity), % at 4 µM or 5 µM | hit rate 0.41% among 220,000 | AID 1443, 2008;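 active = cell killing above 50% in the first pass at 4 µM, then a duplicate retest at 5 µM averaging 50% or more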;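 also: plate controls were cells with TRAIL plus DMSO for no effect and medium-only wells lacking cells for full effect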
# FLuc inhib CS: firefly luciferase enzyme inhibitors, primary screen, artefact control for luciferase-based inhibitor screens, biochemical, luminescence, ATPLite | Luciferin 4-monooxygenase (Photinus pyralis), P08659 | 10 min | hit rate 1.5% among 200,000 | AID 1006, 2008 | inhibition, % at 10 µM;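 active = inhibition above about 50% when tested at 10 µM, limit read from the data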
# PPC1 cytotox: cytotoxicity in PPC-1 cells, confirmation, cytotoxicity control for TRAIL apoptosis potentiator project, cell-based, ATP content luminescence. AID 1447, 2008. shares compounds with PPC-1+TRAIL kill. hit rate 50% among 1,200. PPC-1 viability, ATPlite luminescence, overnight. cytotoxicity, % at 5 µM;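 active = reconfirmed compounds whose average cytotoxicity reaches 50% or more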;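 also: 0% = DMSO-treated cells and 100% = wells holding medium but no cells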
# Numbers without * were called inactive; · = not tested or not shown.
SMILES,HSP90 refold inh,FLuc act counter,C8 TRAIL sens,PPC-1+TRAIL kill,FLuc inhib CS,PPC1 cytotox
CC(C)(C)c1ccc(C(=O)O)c(C(=O)c2ccc(C(=O)O)cc2)c1,2,·,5,6,·,·
C/C(=C\c1ccc2c(c1)OCO2)C(=O)c1c(C)cc(C)[nH]c1=O,1,1,-4,17,-4,·
Fc1ccc(CSc2nc3ccccc3[nH]2)cc1,1,0.5,45,33,49,28
Cc1ccsc1C(=O)N1CCC1(C)C(=O)NS(=O)(=O)c1ccc(C#N)cc1 (stereo unspecified),·,·,8,·,·,·
Nn1c(-c2cccs2)nc2sc3c(c2c1=O)CCCC3,-1,0.5,41,28,45,·
CCOC(=O)C1CC(c2ccccc2)=NN1c1ccccc1 (stereo unspecified),·,·,-3,·,·,·
CNS(=O)(=O)c1cc(Cl)ccc1Sc1ccccc1C(=O)O,-2,·,-18,-1,·,·
O=C(O)c1ccc(N/N=C/c2cc3cc4c(cc3nc2Cl)OCCO4)cc1,12,·,93*,88*,·,91*
Cc1cc(C(=O)N(C)Cc2c(F)cccc2Cl)c2ccccc2n1,1,·,9,·,·,·
COc1ccccc1NC(=O)NC1(C(=O)N2CCN(C)CC2)CCCCC1,-3,·,-5,·,·,·
O=C(/C=C/c1ccco1)Nc1ccc(-c2nc3ccccc3[nH]2)cc1,4,1,-38,11,-3,·
COc1cc(OC)cc(-c2cc3nc(C)c(CCC(=O)O)c(C)n3n2)c1,25*,1.1,4,-8,-6,·
Cn1c(-c2ccccc2)cnc1SCC(=O)NCc1ccco1,2,1,8,3,-4,-6
CCc1nc2ccc(C(=O)NCCC(C)C)cn2c1N(CC)CCN(C)C,·,·,3,·,·,·
c1ccc2sc(NN=C3CCCCCC3)nc2c1,12,0.1,66*,61*,89*,64*
COc1ccc(C(=O)N/C(=C/c2cccs2)c2nc3ccccc3[nH]2)cc1OC,-2,1,-1,-11,-5,·
C#CCOCCOCCOCCNc1nc(N2CCN(C(=O)[C@H](Cc3cc4ccccc4[nH]3)n3cc([C@@H](N)Cc4ccc(O)cc4)nn3)CC2)nc(N2CCN(C(=O)[C@H](Cc3cc4ccccc4[nH]3)n3cc([C@@H](N)CC(C)C)nn3)CC2)n1,·,·,·,-12,·,·
CCn1c(-c2ccco2)nc2ccccc21,-1,0.8,9,19,23,19
Cc1cc(=O)oc2cc(NC(=O)C(C)N3C(=O)C4CCCCC4C3=O)ccc12 (stereo unspecified),·,·,2,·,·,·
Cc1cccc(OC(C)C(=O)N/N=C\c2ccncc2)c1 (stereo unspecified),-3,1,-7,24,-1,·
CCOC(=O)C1C(=O)NCC2CCCC21 (stereo unspecified),-3,1,7,6,-4,4
Nc1nc(N)nc(-c2ccc(Cl)c(Cl)c2)n1,·,·,-4,·,·,·
Cc1ccc(-c2sc(C(=O)NN)c(C)c2C#N)cc1,1,·,34,73*,·,76*
COc1ccc(-c2cn3cc(C)ccc3n2)cc1OC,11,0.1,72*,75*,88*,73*
CC(=O)Nc1ccc(-c2ccnc3c2CC(C(=O)Nc2cccnc2)O3)cc1 (stereo unspecified),·,·,12,·,·,·
SMILES,HSP90 refold inh,FLuc act counter,C8 TRAIL sens,PPC-1+TRAIL kill,FLuc inhib CS,PPC1 cytotox
c1ccc(CSCc2cn3ccccc3n2)cc1,5,1,3,-4,3,-6
Nc1c(C(=O)NCCN2CCOCC2)c2nc3ccccc3nc2n1CCc1ccccc1F,5,1.1,16,-7,-10,17
c1ccc(CCOn2ccnc2)cc1,0,·,17,·,·,·
O=c1c(O)c(-c2cccs2)oc2ccc(Cl)cc12,-1,1,11,2,-3,6
CCN(CC)c1ccc(N=Cc2cc(Br)ccc2O)cc1,1,0.9,-6,-1,11,11
O=C1/C(=C/c2ccc(N3CCOCC3)o2)SC(=Nc2ccccc2)N1CCc1c[nH]c2ccccc12,1,1,34,-12,-5,-6
O=C(Nc1ccc(Cl)c(Cl)c1)c1ccncc1,-2,1,3,8,1,12
CC[n+]1c(/C=C/c2ccc(OC)c(OC)c2)ccc2ccccc21,-5,·,-12,·,·,·
CCOc1ccc(-c2ccc(SCc3ccccn3)nn2)cc1,-3,0.8,5,-7,23,·
CCC(=O)NC(c1cccs1)c1ccc2cccnc2c1O (stereo unspecified),14,1,48,28,4,22
Cc1cc(NC(=O)COC(=O)CCNS(=O)(=O)c2cccc(C(F)(F)F)c2)no1,4,1.1,3,6,-7,·
C#CC(=O)N(c1ccc(OC)cc1OC)C(C(=O)NC1CCCC1)c1cccs1 (stereo unspecified),6,1.1,93*,97*,-6,96*
O=C(c1ccc(N2CCOCC2)cc1[N+](=O)[O-])N1CCOCC1,-1,1,-26,-9,-2,·
Cc1ccc(C)c(CC(=O)N2CCCCC2c2cc(C(=O)Nc3cccc(C#N)c3)no2)c1 (stereo unspecified),·,·,17,·,·,·
COC(=O)c1sccc1NC(=O)c1ccc2c(c1)OCO2,3,1,-3,4,-2,6
O=C(Nc1ccccc1O)c1ccc(NC(=O)C2CC2)cc1,-6,·,14,·,·,·
Cc1cccc(-c2ocnc2C(=O)N2CCN(C(=O)c3cccs3)CC2)c1,-4,·,-2,·,·,·
Cc1cc2c3c(ccc(C)c3n1)N=CN2c1ccccc1,-2,1.1,16,13,-6,10
COc1ccc(CNC(=O)c2noc3c2CCCCC3)cc1,0,1,-7,3,1,-12
Cc1[nH]n2c(=O)c3c(nc2c1-c1ccc(Cl)cc1)CCC3,0,1.1,19,10,-7,·
Cc1cc(/C=C2/NC(=O)N(c3ccccc3)C2=O)c(C)n1-c1cccnc1,6,0.6,12,4,45,·
CCOC(=O)C1(C)/C(=N/Nc2ccccc2)C(=O)C(=O)N1c1ccccc1 (stereo unspecified),1,1.1,2,-9,-6,-1
Cc1ccc(C)c(NS(=O)(=O)c2cc(C(N)=O)ccc2C)c1,-3,1.1,2,16,-6,-1
